ChEMBL document CHEMBL5705885, “CYT387, a selective JAK1/JAK2 inhibitor: in vitro assessment of kinase selectivity and preclinical studies using cell lines and primary cells from polycythemia vera patients” (Leukemia, 2009)

Key:
[1] = target: Serine/threonine-protein kinase D1 (Homo sapiens, UniProt Q15139); test: Inhibition of PRKD1 (unknown origin)
Activin receptor type-1B = Activin receptor type-1B (Homo sapiens, UniProt P36896); test: Inhibition of ACVR1B (unknown origin)
[2] = target: Calcium/calmodulin-dependent protein kinase type 1D (Homo sapiens, UniProt Q8IU85); test: Inhibition of CAMK1 delta (unknown origin)
[3] = target: Cyclin-dependent kinase 1/cyclin B1 (Homo sapiens, UniProt P06493); test: Inhibition of CDK1/cyclin B (unknown origin); assay type: protein-complex assay
[4] = target: T1, Macrophage colony-stimulating factor 1 receptor (Homo sapiens, UniProt P07333); test: Inhibition of CSF1R (unknown origin)
[5] = target: Homeodomain-interacting protein kinase 1 (Homo sapiens, UniProt Q86Z02); test: Inhibition of HIPK1 (unknown origin)
[6] = target: Homeodomain-interacting protein kinase 4 (Homo sapiens, UniProt Q8NE63); test: Inhibition of HIPK4 (unknown origin)
[7] = target: Macrophage-stimulating protein receptor (Homo sapiens, UniProt Q04912); test: Inhibition of MST1R (unknown origin)
[8] = target: Serine/threonine-protein kinase Nek9 (Homo sapiens, UniProt Q8TD19); test: Inhibition of NEK9 (unknown origin)
[9] = target: Serine/threonine-protein kinase N1 (Homo sapiens, UniProt Q16512); test: Inhibition of PKN1 (unknown origin)
[10] = target: RAF proto-oncogene serine/threonine-protein kinase (Homo sapiens, UniProt P04049, Y340D); test: Inhibition of RAF1 Y340D (unknown origin)
[11] = target: Ribosomal protein S6 kinase beta-1 (Homo sapiens, UniProt P23443); test: Inhibition of RPS6KB1 (unknown origin)
[12] = target: Serine/threonine-protein kinase Sgk1 (Homo sapiens, UniProt O00141); test: Inhibition of SGK (unknown origin)
[13] = target: Calcium/calmodulin-dependent protein kinase type II subunit alpha (Homo sapiens, UniProt Q9UQM7); test: Inhibition of CAMK2 alpha (unknown origin)
[14] = target: Serine/threonine-protein kinase Chk1 (Homo sapiens, UniProt O14757); test: Inhibition of CHEK1 (unknown origin)
[15] = target: Dual specificity protein kinase CLK3 (Homo sapiens, UniProt P49761); test: Inhibition of CLK3 (unknown origin)
[16] = target: Casein kinase I isoform gamma-1 (Homo sapiens, UniProt Q9HCP0); test: Inhibition of CSNK1G1 (unknown origin)
[17] = target: Casein kinase II subunit alpha (Homo sapiens, UniProt P68400); test: Inhibition of CSNK2A1 (unknown origin)
[18] = target: Death-associated protein kinase 3 (Homo sapiens, UniProt O43293); test: Inhibition of DAPK3 (unknown origin)
[19] = target: Dual specificity tyrosine-phosphorylation-regulated kinase 1A (Homo sapiens, UniProt Q13627); test: Inhibition of DYRK1A (unknown origin)
[20] = target: Tyrosine-protein kinase Fer (Homo sapiens, UniProt P16591); test: Inhibition of FER (unknown origin)
[21] = target: Tyrosine-protein kinase Fyn (Homo sapiens, UniProt P06241); test: Inhibition of FYN (unknown origin)
[22] = target: Glycogen synthase kinase-3 alpha (Homo sapiens, UniProt P49840); test: Inhibition of GSK3alpha (unknown origin)
Insulin receptor = Insulin receptor (Homo sapiens, UniProt P06213); test: Inhibition of INSR (unknown origin)
[23] = target: Leukocyte tyrosine kinase receptor (Homo sapiens, UniProt P29376); test: Inhibition of LTK (unknown origin)
[24] = target: Mitogen-activated protein kinase 11 (Homo sapiens, UniProt Q15759); test: Inhibition of MAPK11 (unknown origin)
[25] = target: MAP kinase-activated protein kinase 5 (Homo sapiens, UniProt Q8IW41); test: Inhibition of MAPKAPK5 (unknown origin)
[26] = target: Serine/threonine-protein kinase Nek6 (Homo sapiens, UniProt Q9HC98); test: Inhibition of NEK6 (unknown origin)
[27] = target: PAS domain-containing serine/threonine-protein kinase (Homo sapiens, UniProt Q96RG2); test: Inhibition of PASK (unknown origin)
[28] = target: Platelet-derived growth factor receptor beta (Homo sapiens, UniProt P09619); test: Inhibition of PDGFRB (unknown origin)
[29] = target: Protein kinase C alpha type (Homo sapiens, UniProt P17252); test: Inhibition of PRKCA (unknown origin)
[30] = target: Protein kinase C beta type (Homo sapiens, UniProt P05771); test: Inhibition of PRKCB1 (unknown origin)
[31] = target: Protein-tyrosine kinase 6 (Homo sapiens, UniProt Q13882); test: Inhibition of PTK6 (unknown origin)
BaF3 = test: Antiproliferative activity against mouse BaF3 cells harboring JAK2V617F mutant measured after 72 hrs by Alamar blue staining based analysis; assay type: functional, cell-based; settings: BaF3, 72 h
In short: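 Ba/F3 murine cells expressing JAK2V617F or MPLW515L. Compound stocks in DMSO were diluted into culture medium. After 72 h at 37 °C in 5% CO2, proliferation was quantified with the Alamar Blue assay.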

Homo sapiens = organism: Homo sapiens; settings: dose 100.0 nM
[32] = target: Serine/threonine-protein kinase D3 (Homo sapiens) (UniProt O94806); settings: dose 100.0 nM
[33] = target: Dual specificity protein kinase CLK1 (Homo sapiens, UniProt P49759); settings: dose 100.0 nM
[34] = target: T1, Macrophage colony-stimulating factor 1 receptor; settings: dose 100.0 nM
[35] = target: G protein-coupled receptor kinase 4 (Homo sapiens, UniProt P32298); settings: dose 100.0 nM
[36] = target: Inhibitor of nuclear factor kappa-B kinase subunit beta (Homo sapiens) (UniProt O14920); settings: dose 100.0 nM
[37] = target: Mitogen-activated protein kinase kinase kinase 9 (Homo sapiens, UniProt P80192); settings: dose 100.0 nM
[38] = target: Mitogen-activated protein kinase 9 (Homo sapiens) (UniProt P45984); settings: dose 100.0 nM
[39] = target: Myosin light chain kinase 2, skeletal/cardiac muscle (Homo sapiens, UniProt Q9H1R3); settings: dose 100.0 nM
[40] = target: High affinity nerve growth factor receptor (Homo sapiens, UniProt P04629); settings: dose 100.0 nM
[41] = target: Protein kinase C gamma type (Homo sapiens, UniProt P05129); settings: dose 100.0 nM
[42] = target: Serine/threonine-protein kinase D2 (Homo sapiens) (UniProt Q9BZL6); settings: dose 100.0 nM
[43] = target: Serine/threonine-protein kinase Sgk1 (Homo sapiens) (UniProt O00141); settings: dose 100.0 nM

T1 sequence (P07333 whole entry): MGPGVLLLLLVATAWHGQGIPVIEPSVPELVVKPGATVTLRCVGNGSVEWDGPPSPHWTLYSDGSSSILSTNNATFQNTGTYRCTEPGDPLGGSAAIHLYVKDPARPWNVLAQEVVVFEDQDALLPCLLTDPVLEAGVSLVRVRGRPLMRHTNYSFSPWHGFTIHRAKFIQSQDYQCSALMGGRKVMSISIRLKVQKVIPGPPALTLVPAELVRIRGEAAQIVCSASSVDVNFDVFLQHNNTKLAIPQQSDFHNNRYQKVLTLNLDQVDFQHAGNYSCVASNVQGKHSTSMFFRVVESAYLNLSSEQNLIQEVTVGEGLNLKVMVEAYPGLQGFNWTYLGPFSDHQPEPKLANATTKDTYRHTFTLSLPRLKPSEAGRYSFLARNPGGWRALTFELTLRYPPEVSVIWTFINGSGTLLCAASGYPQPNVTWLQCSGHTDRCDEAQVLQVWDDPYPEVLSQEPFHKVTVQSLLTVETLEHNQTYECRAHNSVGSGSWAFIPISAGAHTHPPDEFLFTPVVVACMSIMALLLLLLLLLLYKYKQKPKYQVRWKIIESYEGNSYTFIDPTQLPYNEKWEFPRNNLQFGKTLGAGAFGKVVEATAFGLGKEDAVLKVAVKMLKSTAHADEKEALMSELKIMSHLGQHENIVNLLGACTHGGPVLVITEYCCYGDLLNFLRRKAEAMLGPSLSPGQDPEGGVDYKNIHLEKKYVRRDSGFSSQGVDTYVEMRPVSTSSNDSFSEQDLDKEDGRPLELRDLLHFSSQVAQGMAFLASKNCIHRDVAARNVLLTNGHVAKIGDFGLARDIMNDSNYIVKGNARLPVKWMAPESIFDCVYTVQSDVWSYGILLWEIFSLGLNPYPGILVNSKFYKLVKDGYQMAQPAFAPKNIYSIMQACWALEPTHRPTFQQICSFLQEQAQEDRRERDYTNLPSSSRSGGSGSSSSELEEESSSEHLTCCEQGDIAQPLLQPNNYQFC
Chain of Serine/threonine-protein kinase D1 (Q15139 whole entry): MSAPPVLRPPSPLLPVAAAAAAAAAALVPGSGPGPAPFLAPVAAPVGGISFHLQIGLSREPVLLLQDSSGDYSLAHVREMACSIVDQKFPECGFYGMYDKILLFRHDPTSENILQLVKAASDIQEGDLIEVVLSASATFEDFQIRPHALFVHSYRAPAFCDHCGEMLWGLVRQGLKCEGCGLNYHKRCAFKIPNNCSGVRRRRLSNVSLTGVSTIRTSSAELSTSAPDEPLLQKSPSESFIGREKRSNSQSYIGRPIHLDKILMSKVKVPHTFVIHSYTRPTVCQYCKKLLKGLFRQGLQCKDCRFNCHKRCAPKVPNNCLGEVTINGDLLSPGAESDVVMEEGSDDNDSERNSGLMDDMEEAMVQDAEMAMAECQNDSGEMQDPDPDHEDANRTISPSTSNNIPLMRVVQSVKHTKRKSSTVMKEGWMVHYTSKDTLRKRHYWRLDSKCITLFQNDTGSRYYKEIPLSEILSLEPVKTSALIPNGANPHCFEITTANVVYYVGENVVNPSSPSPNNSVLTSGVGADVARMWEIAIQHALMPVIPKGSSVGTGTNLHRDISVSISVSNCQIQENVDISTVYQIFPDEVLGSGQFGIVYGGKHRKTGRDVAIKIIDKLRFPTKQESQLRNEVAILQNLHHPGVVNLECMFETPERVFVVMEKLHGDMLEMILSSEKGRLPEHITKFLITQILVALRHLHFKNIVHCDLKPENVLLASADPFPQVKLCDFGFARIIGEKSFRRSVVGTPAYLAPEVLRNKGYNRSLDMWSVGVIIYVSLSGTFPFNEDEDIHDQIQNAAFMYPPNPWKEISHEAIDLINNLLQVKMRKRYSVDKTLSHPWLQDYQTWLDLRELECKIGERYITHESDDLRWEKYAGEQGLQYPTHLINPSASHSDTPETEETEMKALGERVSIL
Chain of MAP kinase-activated protein kinase 5 (Q8IW41 whole entry): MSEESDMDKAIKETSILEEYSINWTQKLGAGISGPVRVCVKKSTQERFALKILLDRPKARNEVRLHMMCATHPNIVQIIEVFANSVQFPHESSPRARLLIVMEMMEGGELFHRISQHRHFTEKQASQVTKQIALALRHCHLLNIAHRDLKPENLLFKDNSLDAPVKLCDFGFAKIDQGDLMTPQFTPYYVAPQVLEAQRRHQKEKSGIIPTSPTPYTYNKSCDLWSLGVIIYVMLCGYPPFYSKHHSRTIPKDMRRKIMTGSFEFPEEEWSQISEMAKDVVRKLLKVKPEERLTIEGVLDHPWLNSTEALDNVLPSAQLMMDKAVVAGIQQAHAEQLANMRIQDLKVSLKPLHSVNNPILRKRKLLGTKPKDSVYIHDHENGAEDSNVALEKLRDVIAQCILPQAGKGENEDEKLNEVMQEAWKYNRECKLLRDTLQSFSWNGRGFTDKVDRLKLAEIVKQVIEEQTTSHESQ
Chain of High affinity nerve growth factor receptor (P04629 33-796 limits assumed): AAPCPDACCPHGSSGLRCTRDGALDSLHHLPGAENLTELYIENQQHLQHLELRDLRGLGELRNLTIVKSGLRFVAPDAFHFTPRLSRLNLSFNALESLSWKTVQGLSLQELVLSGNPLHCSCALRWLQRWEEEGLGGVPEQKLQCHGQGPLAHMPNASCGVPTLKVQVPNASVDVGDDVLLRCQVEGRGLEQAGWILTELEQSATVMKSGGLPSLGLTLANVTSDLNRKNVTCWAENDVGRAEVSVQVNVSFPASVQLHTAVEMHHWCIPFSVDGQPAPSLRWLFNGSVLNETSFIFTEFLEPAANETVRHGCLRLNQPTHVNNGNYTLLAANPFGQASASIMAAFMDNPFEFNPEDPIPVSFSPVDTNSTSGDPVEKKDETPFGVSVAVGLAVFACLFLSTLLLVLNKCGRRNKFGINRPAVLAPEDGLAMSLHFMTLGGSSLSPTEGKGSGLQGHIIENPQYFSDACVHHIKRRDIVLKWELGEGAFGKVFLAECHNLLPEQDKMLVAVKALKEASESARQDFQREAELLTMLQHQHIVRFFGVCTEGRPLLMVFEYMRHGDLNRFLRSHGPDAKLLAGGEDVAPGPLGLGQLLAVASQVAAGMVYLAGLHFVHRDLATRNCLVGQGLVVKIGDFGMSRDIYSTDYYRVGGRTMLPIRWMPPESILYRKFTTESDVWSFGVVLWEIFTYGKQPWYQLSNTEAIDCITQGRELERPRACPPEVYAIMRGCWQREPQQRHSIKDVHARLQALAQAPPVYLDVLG
Chain of Glycogen synthase kinase-3 alpha (P49840 whole entry): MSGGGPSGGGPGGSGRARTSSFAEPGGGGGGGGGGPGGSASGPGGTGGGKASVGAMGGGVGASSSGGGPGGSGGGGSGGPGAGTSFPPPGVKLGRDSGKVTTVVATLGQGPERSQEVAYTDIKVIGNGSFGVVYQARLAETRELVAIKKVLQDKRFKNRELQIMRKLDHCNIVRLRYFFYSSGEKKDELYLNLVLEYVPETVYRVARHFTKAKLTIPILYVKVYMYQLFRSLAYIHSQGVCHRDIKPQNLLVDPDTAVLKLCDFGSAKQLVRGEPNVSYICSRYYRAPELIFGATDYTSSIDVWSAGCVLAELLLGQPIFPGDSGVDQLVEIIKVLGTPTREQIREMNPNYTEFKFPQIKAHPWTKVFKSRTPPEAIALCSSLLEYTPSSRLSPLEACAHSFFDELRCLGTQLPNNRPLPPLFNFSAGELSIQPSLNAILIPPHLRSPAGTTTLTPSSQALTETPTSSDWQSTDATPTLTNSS
Chain of Casein kinase I isoform gamma-1 (Q9HCP0 whole entry, canonical isoform): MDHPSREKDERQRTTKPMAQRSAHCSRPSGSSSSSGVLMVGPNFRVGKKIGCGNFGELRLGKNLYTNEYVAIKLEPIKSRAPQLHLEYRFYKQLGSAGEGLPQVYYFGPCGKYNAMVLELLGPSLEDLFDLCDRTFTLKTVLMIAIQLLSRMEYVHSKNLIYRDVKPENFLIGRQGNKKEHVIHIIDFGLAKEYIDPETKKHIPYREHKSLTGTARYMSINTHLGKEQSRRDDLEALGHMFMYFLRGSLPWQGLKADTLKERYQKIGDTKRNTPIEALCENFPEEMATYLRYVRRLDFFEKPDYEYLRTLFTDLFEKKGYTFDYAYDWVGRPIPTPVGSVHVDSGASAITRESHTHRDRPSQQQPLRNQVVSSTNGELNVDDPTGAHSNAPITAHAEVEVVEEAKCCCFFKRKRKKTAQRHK
Chain of Leukocyte tyrosine kinase receptor (P29376 whole entry): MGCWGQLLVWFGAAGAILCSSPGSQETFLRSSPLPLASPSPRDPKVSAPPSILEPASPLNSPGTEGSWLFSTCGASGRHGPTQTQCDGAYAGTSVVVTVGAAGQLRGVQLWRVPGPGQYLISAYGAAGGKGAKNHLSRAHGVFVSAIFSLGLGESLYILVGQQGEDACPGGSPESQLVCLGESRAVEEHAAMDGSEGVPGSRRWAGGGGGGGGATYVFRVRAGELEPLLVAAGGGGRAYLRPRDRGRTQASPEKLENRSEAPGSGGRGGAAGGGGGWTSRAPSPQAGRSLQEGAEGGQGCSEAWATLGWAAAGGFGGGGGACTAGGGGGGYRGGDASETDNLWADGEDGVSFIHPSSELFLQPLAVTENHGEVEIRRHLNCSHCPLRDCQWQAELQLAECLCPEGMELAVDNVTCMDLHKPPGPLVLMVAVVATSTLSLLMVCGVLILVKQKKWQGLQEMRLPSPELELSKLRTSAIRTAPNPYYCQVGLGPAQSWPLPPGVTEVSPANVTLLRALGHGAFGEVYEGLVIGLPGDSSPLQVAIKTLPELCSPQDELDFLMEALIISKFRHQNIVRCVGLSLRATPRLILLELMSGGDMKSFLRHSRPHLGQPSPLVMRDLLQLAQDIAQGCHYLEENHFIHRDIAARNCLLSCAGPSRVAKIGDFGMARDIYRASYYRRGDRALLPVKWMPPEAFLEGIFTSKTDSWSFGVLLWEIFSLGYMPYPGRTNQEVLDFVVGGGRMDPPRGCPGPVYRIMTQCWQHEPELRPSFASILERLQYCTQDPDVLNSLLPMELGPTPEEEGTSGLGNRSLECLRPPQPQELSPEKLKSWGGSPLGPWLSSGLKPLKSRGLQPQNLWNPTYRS

IC50 [1]: < 0.1 µM | IC50 (Activin receptor type-1B): < 1 µM | IC50 [2]: < 1 µM | IC50 [3]: < 1 µM | IC50 [4]: < 1 µM | IC50 [5]: < 1 µM | IC50 [6]: < 1 µM | IC50 [7]: < 1 µM | IC50 [9]: < 1 µM | IC50 [10]: < 1 µM | IC50 [11]: < 1 µM | IC50 [12]: < 1 µM | IC50 [13]: > 1 µM | IC50 [14]: > 1 µM | IC50 [15]: > 1 µM | IC50 [16]: > 1 µM | IC50 [17]: > 1 µM | IC50 [19]: > 1 µM | IC50 [20]: > 1 µM | IC50 [21]: > 1 µM | IC50 [22]: > 1 µM | IC50 (Insulin receptor): > 1 µM | IC50 [23]: > 1 µM | IC50 [24]: > 1 µM | IC50 [25]: > 1 µM | IC50 [26]: > 1 µM | IC50 [27]: > 1 µM | IC50 [28]: > 1 µM | IC50 [29]: > 1 µM | IC50 [30]: > 1 µM | IC50 [31]: > 1 µM | IC50 (BaF3): 1.5 µM | inhibition (Homo sapiens): > 50% | inhibition [32]: > 50% | inhibition [33]: < 50% | inhibition [34]: < 50% | inhibition [35]: < 50% | inhibition [36]: < 50% | inhibition [37]: < 50% | inhibition [38]: < 50% | inhibition [39]: < 50% | inhibition [40]: < 50% | inhibition [41]: < 50% | inhibition [42]: < 50% | inhibition [43]: < 50%
Structure (SMILES): N#CCNC(=O)c1ccc(-c2ccnc(Nc3ccc(N4CCOCC4)cc3)n2)cc1 [MOMELOTINIB]
IC50 [8]: < 1 µM | IC50 [18]: > 1 µM
